MrgX1 PAM: human MrgX1 positive allosteric modulation, primary screen; B-score at 10 µM; MrgX1-HEK293, Fluo-4 calcium flux, FDSS; hits give high values; 0.63% of 310,000 active;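 active = plate-corrected calcium response at least 3 library SD above typical, normal starting fluorescence, not activating the receptor alone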;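 note: compound read alongside a low EC10 to EC30 dose of BAM8-22 agonist; peak minus trough fluorescence over baseline measured at the second addition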
Target sequence (Q96LB2 whole entry, looked up): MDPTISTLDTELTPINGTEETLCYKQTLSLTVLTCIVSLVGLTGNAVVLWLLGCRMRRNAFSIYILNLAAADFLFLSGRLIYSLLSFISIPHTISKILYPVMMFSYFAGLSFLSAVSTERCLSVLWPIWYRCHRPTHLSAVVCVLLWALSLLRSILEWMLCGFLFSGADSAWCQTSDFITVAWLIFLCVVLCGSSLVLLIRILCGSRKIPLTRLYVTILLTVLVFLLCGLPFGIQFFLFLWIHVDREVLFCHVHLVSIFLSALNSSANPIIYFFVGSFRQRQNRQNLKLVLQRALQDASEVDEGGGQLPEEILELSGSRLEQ
RGS4 inh: human RGS4 inhibition; HEK293 M3R/RGS4 inducible, Fluo-4 calcium flux; hits give high values; triggered by carbachol at its EC20; B-score at 10 µM; 0.45% of 310,000 active; AID 463165;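 active = B-score, a plate-corrected calcium signal, over three deviations above library mean, with baseline fluorescence within five deviations of library mean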;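 note: RGS4 expression induced by doxycycline in cells with stable M3 receptor; B-score is computed from the integrated fluorescence ratio over baseline after carbachol; higher B-score means a larger calcium signal and so more RGS4 inhibition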
Target sequence (P49798 whole entry, looked up): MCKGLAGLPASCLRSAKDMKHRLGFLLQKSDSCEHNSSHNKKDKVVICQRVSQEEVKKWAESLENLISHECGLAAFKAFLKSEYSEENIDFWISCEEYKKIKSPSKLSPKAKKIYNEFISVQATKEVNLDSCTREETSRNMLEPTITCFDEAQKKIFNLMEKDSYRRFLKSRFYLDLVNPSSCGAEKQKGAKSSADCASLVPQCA
MrgX1 ag: activates human MrgX1 receptor signaling. MrgX1-HEK293 cells, Fluo-4 calcium fluorescence, agonist mode; hits give high values. B-score at 10 µM. AID 588627. 0.44% of 310,000 active. Q96LB2;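 active = calcium response B-score plate-corrected fluorescence ratio at least 3 library SD, with starting fluorescence B-score inside 5 SD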
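Material: HEK293 cells stably expressing human MrgX1 receptor | Quantity: 15,000 cells per well | Times: Cells plated overnight, dye loaded 0.5 h 37 °C, 0.5 h room temperature | Measured by: Kinetic Fluo-4 NW fluorescence of intracellular calcium | Control set: Positive and negative controls per plate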
RGS4 act: RGS4 potentiation or activation | HEK293 M3R/inducible RGS4, carbachol calcium flux Fluo4; hits give low values | B-score at 10 µM | 0.92% of 310,000 active;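 active = B-score of the integrated calcium signal more than 4 SD below the library mean, with starting fluorescence not abnormally high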;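 note: negative B-score means reduced calcium response which marks RGS4 activation or potentiation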
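test system = HEK293 cells with stable M3R and inducible RGS4 | schedule = recording 10 s baseline at 1 Hz, 100 s post-agonist | technique = Fluo4-AM (2 µM) calcium-flux fluorescence, kinetic read | measure = Agonist-evoked peak-minus-minimum fluorescence over baseline, integrated ratio, B score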
MrgX1 antagonist: human MrgX1 receptor antagonism, primary screen. 1.3% of 310,000 active. MRGX1-HEK293 calcium flux, Fluo-4, BAM8-22 antagonism; hits give low values. Q96LB2. B-score at 10 µM. AID 588676;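 active = calcium-response B-score plate-corrected more than 3 library SD below zero, starting fluorescence within 5 deviations, no agonist response on first addition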;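 note: peak minus trough fluorescence over baseline after final BAM8-22 challenge near maximal dose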
MrgX1 ant reconf: confirmation of human MrgX1 receptor antagonists | shares compounds with MrgX1 antagonist | remaining BAM8-22 calcium response % of control (hits give low values), % at 10 µM | 19% of 2,300 active | MrgX1-HEK293, BAM8-22 calcium flux, Fluo-4; hits give low values;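 active = remaining agonist calcium response no higher than 100% minus 3 SD of agonist-only control wells, with starting fluorescence near control levels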;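 note: agonist BAM8-22 given at a near maximal EC90 to ECmax level; peak minus minimum fluorescence divided by baseline after agonist addition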
HEK293 Ca flux: counter-screen for MrgX1 antagonists: effect in parental HEK293 cells. shares compounds with MrgX1 antagonist. Fluo-4 calcium fluorescence, FDSS. fluorescence ratio F(max-min)/F0 at 10 µM. 2% of 4,000 active. AID 624111;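 active = duplicate-averaged calcium fluorescence ratio at least three times the standard deviation of buffer wells, a nonspecific response in parental cells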
HEK293 Ca counter: counter-screen for MrgX1 allosteric activators: effect in parental HEK293 cells; 0.4% of 4,000 active; fluorescence ratio F(max-min)/F0 at 10 µM; parental HEK293 calcium flux, Fluo-4 fluorescence ratio; hits give high values; shares compounds with MrgX1 antagonist;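 active = calcium fluorescence ratio, averaged over duplicates, at least 3 SD of the buffer-well ratio, meaning a nonspecific response in receptor-free cells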;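 note: untransfected parental HEK293 lacking MrgX1 used as counterscreen for MrgX1 allosteric activators; fluorescence change taken during the second addition on a kinetic imager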
HEK293 Ca cntr2: counter-screen for MrgX1 activators: effect in parental HEK293 cells; AID 624115; 8.7% of 4,000 active; fluorescence ratio F(max-min)/F0 at 10 µM; shares compounds with MrgX1 antagonist; Fluo-4 calcium fluorescence (FDSS); hits give high values;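 active = calcium fluorescence ratio at least three times the spread of buffer wells, meaning a non-specific response in parental cells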
* marks the source's active call; other numbers are inactive results; i = inactive; . = no result shown. The list is not random: actives were taken first. Their share in the collection is about 3.5%.

SMILES	MrgX1 PAM	RGS4 inh	MrgX1 ag	RGS4 act	MrgX1 antagonist	MrgX1 ant reconf	HEK293 Ca flux	HEK293 Ca counter	HEK293 Ca cntr2
Cc1cccc(N(CC(=O)NC2CCCCC2)C(=O)c2csnn2)c1	i	i	i	i	i	.	.	.	.
Nc1nnc(CC(=O)N/N=C/c2ccc(-c3ccc(Cl)cc3Cl)o2)s1	i	i	i	i	i	.	.	.	.
N=C1S/C(=C\c2ccc(-c3ccccc3C(=O)O)o2)C(=O)N1c1ccc2c(c1)OCO2	.	i	.	i	.	.	.	.	.
O=C(NC1CCSc2ccccc21)c1ccc(F)c(S(=O)(=O)N2CCOCC2)c1 (stereo unspecified)	i	i	i	i	i	.	.	.	.
CC(C)Oc1ccc(C(=O)Nc2nnc(SCC(=O)N3CCOCC3)s2)cc1	i	i	i	i	-4.9*	i	i	i	i
O=C(NCc1ccco1)/C(=C/c1ccc(F)cc1)NC(=O)c1ccccc1	i	i	i	i	i	.	.	.	.
Cn1cc(/C=N\O)nc2c(=O)n(-c3ccccc3)c(=O)nc1-2	i	i	i	i	i	.	.	.	.
O=C(Nc1ccc(OCC(F)(F)C(F)F)c(C(F)(F)F)c1)c1ccccc1O	i	i	i	i	-5.7*	i	i	i	i
CC(=O)NC(Cc1c[nH]c2ccccc12)C(=O)NCCc1ccccn1 (stereo unspecified)	i	i	i	i	i	.	.	.	.
Cc1c(C)c2c(OCC(=O)Nc3ccc(CCO)cc3)cc3c(c2oc1=O)CCC(C)(C)O3	i	i	i	i	-6.2*	i	i	i	i
COCCN1C(=O)C(=O)/C(=C(/O)c2ccc(C)cc2)C1c1ccccn1 (stereo unspecified)	i	i	i	i	-7.7*	i	i	i	i
C=CC[N+]1(CC#Cc2ccccc2)CCCC1	i	i	i	i	i	.	.	.	.
O=C(Nc1nnc(C2=COCCO2)o1)c1cccc([N+](=O)[O-])c1	i	i	i	i	i	.	.	.	.
CCc1nc(SCC(=O)Nc2nnc(CC)s2)c2c(=O)n(C)c(=O)n(C)c2n1	i	i	i	i	i	.	.	.	.
CC(C)(C)n1nnnc1C(c1cc2cc3c(cc2[nH]c1=O)OCO3)N1CCN(c2ccccc2)CC1 (stereo unspecified)	i	i	i	i	-7*	i	i	i	i
CCC(C(=O)OCCOCCN(CC)CC)c1ccccc1 (stereo unspecified)	i	i	i	i	i	.	.	.	.
Cc1ccccc1NC(=O)N1CCN(c2ncccn2)CC1	i	i	i	i	i	.	.	.	.
CCOC(=O)c1sc2cc([N+](=O)[O-])cc(SCC(C)C)c2c1N	i	i	i	i	-10*	i	0.6*	i	i
Cc1ccccc1OCC(=O)N1CCc2ccccc2C1	i	i	i	i	i	.	.	.	.
O=C(NCCCN1CCOCC1)c1cc2ccccc2cc1O	i	i	i	i	-4.7*	i	i	i	i
Cn1cnnc1SCC(=O)Nc1ccc(OC(F)F)cc1	i	i	i	i	-4.9*	84%*	i	i	i
COc1ccc(NC(=O)CSc2ccccn2)cc1OC	i	i	i	i	-4.8*	i	i	i	i
CCC(C(=O)N1CCN(c2ncccn2)CC1)c1ccccc1 (stereo unspecified)	i	i	i	i	-4.6*	i	i	i	i
COc1ccccc1N1CCN(C2CCN(C(=O)c3cccc(F)c3)CC2)CC1	i	i	i	i	i	.	.	.	.
CN(C)c1nc2ncn(Cc3ccccc3)c2c(=O)[nH]1	i	i	i	i	i	.	.	.	.
SMILES	MrgX1 PAM	RGS4 inh	MrgX1 ag	RGS4 act	MrgX1 antagonist	MrgX1 ant reconf	HEK293 Ca flux	HEK293 Ca counter	HEK293 Ca cntr2
Cc1ccc(Cl)c(OCC(=O)Nc2sc(C)c(C)c2C#N)c1	i	i	i	i	-7.9*	i	i	i	i
CCC(CC)C(=O)Nc1cccc(C(=O)Nc2ccc3c(c2)OCO3)c1	i	i	i	i	-6*	i	i	i	i
O=C(Cn1nc(C(F)(F)F)cc1C1CC1)Nc1ccccc1F	i	i	i	i	-5.1*	i	i	i	i
Cc1c(C(=O)Nc2cccnc2)oc2ccc(Br)cc12	i	i	i	i	i	.	.	.	.
CCC(C)(C(=O)NC1CCCC1)N(C(=O)c1ccccn1)c1ccccc1 (stereo unspecified)	i	i	i	i	-8*	i	i	i	i
O=C(NCc1ccc2c(c1)OCO2)NC12CC3CC(CC(C3)C1)C2	i	i	i	i	i	.	.	.	.
O=C(COc1ccccc1F)Nc1ccc(S(=O)(=O)Nc2nccs2)cc1	i	i	i	i	i	.	.	.	.
CCN(CC)c1ccc(C=Nc2ccccc2)c(O)c1	i	i	i	i	i	.	.	.	.
CC(=O)c1cccc(NC(=O)Nc2ccc3c(c2)N(C)C(=O)CS3)c1	i	i	i	i	-9*	3.0%*	i	i	i
O=C1CCSc2ccc(Cl)cc2N1Cc1ccccc1	i	i	i	i	-4.6*	75%*	i	i	i
CC(=O)c1ccc(NC(=O)c2cnsn2)cc1	i	i	i	i	i	.	.	.	.
O=C(Nc1cc(S(=O)(=O)N2CCOCC2)ccc1N1CCOCC1)c1ccc(Cl)nc1	i	i	i	i	i	.	.	.	.
O=C(Cn1cc2c(n1)CCCC2)N1CCc2ccccc21	i	i	i	i	-7.1*	i	i	i	i
COc1cccc(OCCCCN2CCCCC2)c1	i	i	i	i	i	.	.	.	.
COC(=O)Oc1cncc(C(=O)O)c1	i	i	i	i	-5.2*	i	i	i	i

High-throughput results deposited in PubChem BioAssay by Johns Hopkins Ion Channel Center.
